In publication PMC4862586 (The New England journal of medicine, 2015):

Key:
[1] = tested on: patients with relapsed CLL; test: Phase 1–2 multicenter study: safety, adverse events; format: in vivo
relapsed CLL = test: Phase 1–2 multicenter study: clinical response; format: in vivo, human; conditions: for Resolution of B symptoms: 16 patients with B symptoms at baseline
[2] = Pharmacokinetics in patients, cycle 1, non-compartmental analysis; format: in vivo; conditions: human, po
phosphorylated Btk = test: Phosphorylation of Btk by intracellular flow cytometry; format: in vivo, human; conditions: respective time points across all cohorts
Summary of the method: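 Patients with relapsed CLL received oral drug continuously at 100, 175, 250 or 400 mg once daily (dose escalation) or 100 mg twice daily (phase 2 expansion). Phosphorylated Btk in blood samples was measured by intracellular flow cytometry.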

platelet aggregation = test: Platelet aggregation derived from blood of patients; format: in vivo, human; conditions: blood of patients receiving the drug
[3] = tested on: pro-inflammatory cytokines; test: Pro-inflammatory cytokine levels in patients; format: in vivo, human; conditions: from baseline to day 28 of treatment
Summary of the method: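 Patients with relapsed CLL were dosed orally and continuously at 100–400 mg once daily or 100 mg twice daily. Change in serum cytokines from baseline was tested by Wilcoxon signed-rank. Only patients with baseline and every follow-up value were included, and there was no multiplicity adjustment.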

[4] = Serum immunoglobulins and immune cell numbers over time in patients; format: in vivo
primary CLL cells = test: B-cell receptor signaling in primary CLL cells; format: cell-based, human
EGFR = EGFR signaling; format: cell-based
Itk = biological target: T1, Itk (Homo sapiens, UniProt Q08881); test: Itk inhibition; format: cell-based
T1 sequence (Q08881 1-620): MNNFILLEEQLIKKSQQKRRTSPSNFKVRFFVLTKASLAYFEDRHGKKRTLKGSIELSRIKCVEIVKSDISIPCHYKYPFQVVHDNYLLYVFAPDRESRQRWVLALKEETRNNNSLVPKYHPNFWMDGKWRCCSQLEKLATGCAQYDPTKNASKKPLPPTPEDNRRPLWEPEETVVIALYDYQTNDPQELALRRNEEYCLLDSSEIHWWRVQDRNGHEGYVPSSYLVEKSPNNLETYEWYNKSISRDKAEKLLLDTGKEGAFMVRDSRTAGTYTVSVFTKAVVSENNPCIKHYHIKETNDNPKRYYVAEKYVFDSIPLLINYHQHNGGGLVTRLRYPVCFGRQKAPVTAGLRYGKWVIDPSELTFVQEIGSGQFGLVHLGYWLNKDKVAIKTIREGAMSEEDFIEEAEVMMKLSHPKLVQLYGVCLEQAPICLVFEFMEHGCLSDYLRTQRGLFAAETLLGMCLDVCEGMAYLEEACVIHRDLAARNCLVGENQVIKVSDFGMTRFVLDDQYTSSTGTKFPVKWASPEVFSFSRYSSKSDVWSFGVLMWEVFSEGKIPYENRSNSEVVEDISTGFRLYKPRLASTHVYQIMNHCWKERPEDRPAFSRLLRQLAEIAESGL

natural killer cells = format: cell-based, human; conditions: obinutuzumab-coated CLL cells
[5] = tested on: naturally occurring canine B-cell lymphomas; conditions: cited from earlier work
CLL = conditions: cited from earlier work
[6] = all patients, median follow-up 14.3 months

With `CC#CC(=O)N1CCC[C@H]1c1nc(-c2ccc(C(=O)Nc3ccccn3)cc2)c2c(N)nccn12` [acalabrutinib, Acalabrutinib] the “Grade 5 event of pneumonia” value ([1]; N=61) was “† The all-grade column includes one patient with a Grade 5 event of pneumonia”, the “Adverse event Arthralgia, All Grades” value ([1]; human, in vivo) was 10 (16) number of patients (percent) and the “Adverse event Arthralgia, Grades 1–2” value ([1]; human, in vivo) was 9 (15) number of patients (percent). For the same compound, the “Adverse event Arthralgia, Grades 3–4” value ([1]; human, in vivo) was 1 (2) number of patients (percent), the “Adverse event Contusion, All Grades” value ([1]; human, in vivo) was 11 (18) number of patients (percent) and the “Adverse event Contusion, Grades 1–2” value ([1]; human, in vivo) was 11 (18) number of patients (percent). The “Adverse event Contusion, Grades 3–4” value ([1]; human, in vivo) was 0 (0) number of patients (percent), the “Adverse event Decreased weight, All Grades” value ([1]; human, in vivo) was 10 (16) number of patients (percent) and the “Adverse event Decreased weight, Grades 1–2” value ([1]; human, in vivo) was 10 (16) number of patients (percent). The “Adverse event Decreased weight, Grades 3–4” value ([1]; human, in vivo) was 0 (0) number of patients (percent), the “Adverse event Diarrhea, All Grades” value ([1]; human, in vivo) was 24 (39) number of patients (percent) and the “Adverse event Diarrhea, Grades 1–2” value ([1]; human, in vivo) was 23 (38) number of patients (percent). The “Adverse event Diarrhea, Grades 3–4” value ([1]; human, in vivo) was 1 (2) number of patients (percent), the “Adverse event Fatigue, All Grades” value ([1]; human, in vivo) was 13 (21) number of patients (percent) and the “Adverse event Fatigue, Grades 1–2” value ([1]; human, in vivo) was 11 (18) number of patients (percent). For the same compound, the “Adverse event Fatigue, Grades 3–4” value ([1]; human, in vivo) was 2 (3) number of patients (percent), the “Adverse event Headache, All Grades” value ([1]; human, in vivo) was 26 (43) number of patients (percent) and the “Adverse event Headache, Grades 1–2” value ([1]; human, in vivo) was 26 (43) number of patients (percent). For the same compound, the “Adverse event Headache, Grades 3–4” value ([1]; human, in vivo) was 0 (0) number of patients (percent), the “Adverse event Hypertension, All Grades” value ([1]; human, in vivo) was 12 (20) number of patients (percent) and the “Adverse event Hypertension, Grades 1–2” value ([1]; human, in vivo) was 8 (13) number of patients (percent). For the same compound, the “Adverse event Hypertension, Grades 3–4” value ([1]; human, in vivo) was 4 (7) number of patients (percent), the “Adverse event Increased weight, All Grades” value ([1]; human, in vivo) was 16 (26) number of patients (percent) and the “Adverse event Increased weight, Grades 1–2” value ([1]; human, in vivo) was 15 (25) number of patients (percent). For the same compound, the “Adverse event Increased weight, Grades 3–4” value ([1]; human, in vivo) was 1 (2) number of patients (percent), the “Adverse event Nausea, All Grades” value ([1]; human, in vivo) was 12 (20) number of patients (percent) and the “Adverse event Nausea, Grades 1–2” value ([1]; human, in vivo) was 12 (20) number of patients (percent). For the same compound, the “Adverse event Nausea, Grades 3–4” value ([1]; human, in vivo) was 0 (0) number of patients (percent), the “Adverse event Peripheral edema, All Grades” value ([1]; human, in vivo) was 13 (21) number of patients (percent) and the “Adverse event Peripheral edema, Grades 1–2” value ([1]; human, in vivo) was 13 (21) number of patients (percent). The “Adverse event Peripheral edema, Grades 3–4” value ([1]; human, in vivo) was 0 (0) number of patients (percent), the “Adverse event Petechiae, All Grades” value ([1]; human, in vivo) was 10 (16) number of patients (percent) and the “Adverse event Petechiae, Grades 1–2” value ([1]; human, in vivo) was 10 (16) number of patients (percent). The “Adverse event Petechiae, Grades 3–4” value ([1]; human, in vivo) was 0 (0) number of patients (percent), the “Adverse event Pyrexia, All Grades” value ([1]; human, in vivo) was 14 (23) number of patients (percent) and the “Adverse event Pyrexia, Grades 1–2” value ([1]; human, in vivo) was 12 (20) number of patients (percent). For the same compound, the “Adverse event Pyrexia, Grades 3–4” value ([1]; human, in vivo) was 2 (3) number of patients (percent), the “Adverse event Upper respiratory tract infection, All Grades” value ([1]; human, in vivo) was 14 (23) number of patients (percent) and the “Adverse event Upper respiratory tract infection, Grades 1–2” value ([1]; human, in vivo) was 14 (23) number of patients (percent). For the same compound, the “Adverse event Upper respiratory tract infection, Grades 3–4” value ([1]; human, in vivo) was 0 (0) number of patients (percent), the “Most common adverse events: diarrhea” value ([1]; human, in vivo) was 39% and the “Most common adverse events: headache” value ([1]; human, in vivo) was 43%. For the same compound, the “Most common adverse events: increased weight” value ([1]; human, in vivo) was 26%, the “Most common adverse events: pyrexia” value ([1]; human, in vivo) was 23% and the “Most common adverse events: upper respiratory tract infection” value ([1]; human, in vivo) was 23%. For the same compound, the Dose-limiting toxicities ([1]; in vivo) was “No dose-limiting toxicities”, the “Major hemorrhage or atrial fibrillation” value ([1]; in vivo) was “No major hemorrhage or atrial fibrillation” and the “Severe diarrhea, rash, arthralgia/myalgia, bruising and bleeding events” value ([1]; in vivo) was “rare”. The “Tolerability of long-term therapy” value ([1]; in vivo) was “well tolerated”, the Response rate (relapsed CLL; 4 patients with prior idelalisib therapy) was 100% and the “Resolution of B symptoms” value (relapsed CLL; by cycle 4) was 88 % of patients. The “Resolution of B symptoms” value (relapsed CLL; by cycle 9) was 100 % of patients, the Response rate (relapsed CLL; 18 patients with del(17)(p13.1)) was 100% and the “Patients experiencing reduction in lymphadenopathy” value (relapsed CLL; 59 of 60 patients) was 98%. The Progression-free survival events (relapsed CLL; a death from pneumonia (13 months) and a single progression (16 months)) was 2 events, the “Best overall response rate (partial response and partial response with lymphocytosis)” value (relapsed CLL; [6]) was 95% and the “Partial response with lymphocytosis” value (relapsed CLL; [6]) was 10%. The Stable disease (relapsed CLL; [6]) was 5%, the “Cases of Richter’s transformation” value (relapsed CLL; median follow-up 14.3 months) was “No cases” and the “Improvements in hemoglobin levels, platelet count and absolute neutrophil count” value (relapsed CLL; patients with baseline cytopenia) was “noted in the great majority of patients”. The Absorption and elimination ([2]; in vivo) was “rapidly absorbed and eliminated”, the half-life ([2]; plasma) was about 1 h and the “Phosphorylated Btk after treatment” value (phosphorylated Btk) was “complete loss of phosphorylated Btk”. The Platelet aggregation (platelet aggregation) was “not the former”, the Pro-inflammatory cytokines [3] was “decreased significantly” and the “Serum IgG, IgA and IgM over time” value ([4]; excluding patients receiving intravenous immunoglobulin) was “did not demonstrate significant change”. For the same compound, the “T cell (CD4+, CD8+), natural killer cell and monocyte numbers over time” value ([4]; human, in vivo) was “no clinically significant change”, the “Inhibition of B-cell receptor signaling” value (primary CLL cells) was “dose-dependent inhibition” and the “Inhibition of EGFR signaling” value (EGFR) was “does not inhibit”. For the same compound, the Itk inhibition (Itk) was “lack of Itk inhibition”, the “Inhibition of antibody-mediated killing by natural killer cells” value (natural killer cells) was “does not inhibit” and the Clinical responses [5] was “objective clinical responses”.
For `C=CC(=O)Nc1cccc(Nc2nc(Nc3ccc(OCCOC)cc3)ncc2F)c1` [CC-292], the Clinical results (CLL; CLL) is listed as “inferior clinical results compared with ibrutinib” and the Tolerability (CLL; human, in vivo) is listed as “well tolerated”.
